Results reported in ChEMBL document CHEMBL4665717, “New V1a receptor antagonist. Part 2. Identification and optimization of triazolobenzazepines” (Bioorg Med Chem Lett, 2020).
pIC50, pKi: −log10 of the molar value.

Legend:
Vasopressin V1a receptor [1] = target: T1, Vasopressin V1a receptor (Homo sapiens, UniProt P37288); experiment: Displacement of [3H]AVP from human V1a receptor expressed in […] cells assessed as dissociation constant by radioligand binding assay; type: cell-based, 1321N1
Procedure, shortened: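 Membranes from 1321N1 cells expressing human V1a or V2 receptor incubated with [3H]AVP and increasing test compound concentrations. Nonspecific binding defined with 2 µM arginine-vasopressin for both receptors. IC50 taken from sigmoidal fit of displacement curves, then converted to Ki by Cheng-Prusoff.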
Target sequence in this assay (P37288 whole entry): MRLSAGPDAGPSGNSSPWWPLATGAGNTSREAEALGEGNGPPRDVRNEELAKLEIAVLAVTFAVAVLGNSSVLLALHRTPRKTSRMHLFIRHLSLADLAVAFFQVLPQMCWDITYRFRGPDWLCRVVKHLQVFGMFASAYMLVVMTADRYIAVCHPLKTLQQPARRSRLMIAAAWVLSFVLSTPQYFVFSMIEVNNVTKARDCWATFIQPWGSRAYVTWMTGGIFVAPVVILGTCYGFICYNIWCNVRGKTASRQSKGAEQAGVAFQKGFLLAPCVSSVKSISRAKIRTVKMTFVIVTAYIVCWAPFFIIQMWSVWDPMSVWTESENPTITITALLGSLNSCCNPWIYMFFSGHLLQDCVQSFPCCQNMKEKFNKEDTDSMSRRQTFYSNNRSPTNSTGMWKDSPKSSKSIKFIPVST

Vasopressin V1a receptor [2] = target: T1, Vasopressin V1a receptor; experiment: Inhibition of human V1a receptor expressed in human 1321N1 cells assessed as decrease in Arg8-vasopressin-stimulated calcium flux by fluorometric calcium assay; type: functional, cell-based
Procedure, shortened: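 1321N1 cells expressing human V1a receptor stimulated with (Arg8)-vasopressin. Intracellular Ca2+ change measured. IC50 values averaged from at least three independent measurements.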
Target sequence in this assay (P37288 whole entry): as above

[3] = Apparent permeability across apical to basolateral side in vinblastine-treated human Caco-2 cells at 10 uM by HPLC-UV analysis
P-glycoprotein [4] = experiment: Efflux ratio of Apparent permeability across apical to basolateral side in human Caco-2 cells expressing P-glycoprotein at 10 uM by HPLC-UV analysis
in vitro [5] = conditions: human, liver microsomes
in vitro [6] = conditions: Wistar, rat, liver microsomes
in vitro [7] = conditions: NMRI, mouse, liver microsomes
Vasopressin V1a receptor [8] = target: T1, Vasopressin V1a receptor; experiment: Displacement of [3H]AVP from human V1a receptor expressed in […] cells at 10 uM by radioligand binding assay relative to control; type: cell-based
Procedure, shortened: (§1)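 Membranes from 1321N1 cells expressing human V1a or V2 receptor incubated with [3H]AVP and single test concentration. Nonspecific binding defined with 2 µM arginine-vasopressin.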
Target sequence in this assay (P37288 whole entry, looked up): as the sequence (P37288 whole entry) above

Vasopressin V1a receptor [9] = target: T1, Vasopressin V1a receptor; experiment: Inhibition of human V1a receptor expressed in human 1321N1 cells assessed as decrease in Arg8-vasopressin-stimulated calcium flux at 10 uM by fluorometric calcium assay relative to control; type: functional, cell-based
Target sequence in this assay (P37288 whole entry, looked up): as the sequence (P37288 whole entry) above

[10] = Apparent permeability across apical to basolateral side in vinblastine-treated human Caco-2 cells at 1 uM by HPLC-UV analysis; type: ADME
Procedure, shortened: (§2)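 Bidirectional transport across VB-Caco-2 monolayers with test compound at 1 or 10 µM. Apparent permeability A→B reported, with PDR from the two directions.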

P-glycoprotein [11] = experiment: Efflux ratio of Apparent permeability across apical to basolateral side in vinblastine-treated human Caco-2 cells expressing P-glycoprotein at 1 uM by HPLC-UV analysis; type: ADME; procedure, shortened: as §2
Vasopressin V2 receptor = Vasopressin V2 receptor (Homo sapiens, UniProt P30518); experiment: Displacement of [3H]AVP from human […] receptor expressed in […] cells at 1 uM by radioligand binding assay relative to control; type: cell-based; conditions: 1321N1; procedure, shortened: as §1
Chain of Vasopressin V2 receptor (P30518 whole entry): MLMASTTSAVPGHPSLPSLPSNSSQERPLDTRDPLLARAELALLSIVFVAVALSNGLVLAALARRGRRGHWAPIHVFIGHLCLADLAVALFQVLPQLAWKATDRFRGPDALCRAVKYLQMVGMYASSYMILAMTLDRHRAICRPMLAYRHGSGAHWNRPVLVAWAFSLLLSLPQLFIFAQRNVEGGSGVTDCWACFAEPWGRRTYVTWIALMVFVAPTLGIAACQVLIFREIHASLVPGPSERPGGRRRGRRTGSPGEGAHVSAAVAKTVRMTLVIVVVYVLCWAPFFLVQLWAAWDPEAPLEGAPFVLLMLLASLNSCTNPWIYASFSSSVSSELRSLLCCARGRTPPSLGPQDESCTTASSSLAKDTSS

Mus musculus = species: Mus musculus; experiment: animal or person; conditions: ip, 1 h, read-out: INH

SMILES | pKi (Vasopressin V1a receptor [1]) | pIC50 (Vasopressin V1a receptor [2]) | microsomal CLint at 1 µM (in vitro [5]) [µL/min/mg] | microsomal CLint at 1 µM (in vitro [6]) [µL/min/mg] | microsomal CLint at 1 µM (in vitro [7]) [µL/min/mg] | inhibition (Vasopressin V1a receptor [9]) [%] | also measured
Brc1ccc2c(c1)CCCc1nnc(C3CCN(c4ccccn4)CC3)n1-2 | 9.15 | 7.89 | 8 | 111 | 50 | – | Papp A→B at 10 µM [3]: 46 ×10⁻⁶ cm/s; efflux ratio at 10 µM (P-glycoprotein [4]): 0.8
Clc1ccc2c(c1)CCc1nnc(C3CCNCC3)n1-2 | – | – | – | – | – | < 50 | inhibition (Vasopressin V1a receptor [8]; 1321N1): 14%
Cc1cc([C@H]2CC[C@H](c3nnc4n3-c3ccc(Cl)cc3[C@H]3C[C@@H]43)CC2)no1 | 7.26 | 6.20 | – | – | – | – | –
O=S(=O)(c1ccc2c(c1)CCO2)N1CCC(c2nnc3n2-c2ccc(Cl)cc2CC3)CC1 | – | – | – | – | – | < 50 | inhibition (Vasopressin V1a receptor [8]; 1321N1, filed as antagonist): 43%
C#Cc1ccc2c(c1)CCCc1nnc(C3CCN(c4ccccn4)CC3)n1-2 | 9.35 | 8.57 | 27 | 121 | 115 | – | –
Clc1ccc2c(c1)CCCc1nnc(C3CCN(c4ccccn4)CC3)n1-2 | 8.85 | 8.49 | 19 | 196 | 116 | – | Papp A→B at 1 µM [10]: 37 ×10⁻⁶ cm/s; efflux ratio at 1 µM (P-glycoprotein [11]): 1.1
Cc1ccc(S(=O)(=O)N2CCC(c3nnc4n3-c3ccc(Cl)cc3CC4)CC2)cc1 | – | – | – | – | – | < 50 | inhibition (Vasopressin V1a receptor [8]; 1321N1, filed as antagonist): 42%
O=C(C1CCN(c2ccccn2)CC1)N1CCNc2cc(Cl)ccc21 | 8.85 | 6.59 | 80 | 404 | 132 | – | Papp A→B at 10 µM [3]: 48 ×10⁻⁶ cm/s; efflux ratio at 10 µM (P-glycoprotein [4]): 0.7
Clc1ccc2c(c1)C1CC1c1nnc(C3CCN(c4ccccn4)CC3)n1-2 (stereo unspecified) | 6.59 | – | – | – | – | < 50 | –
NC1Cc2cc(Cl)ccc2-n2c1nnc2C1CCN(c2ccccn2)CC1 (stereo unspecified) | – | – | – | – | – | < 50 | inhibition (Vasopressin V1a receptor [8]; 1321N1): 34%
COC(=O)CC1Cc2cc(Cl)ccc2-n2c1nnc2[C@H]1CC[C@H](Oc2ccccn2)CC1 (stereo partly specified) | 7.55 | 6.66 | 81 | 72 | 373 | – | –
Cc1cc([C@H]2CC[C@H](c3nnc4n3-c3ccc(Cl)cc3C3CC43)CC2)no1 (mixture of isomers) | 7.00 | 6.30 | 0.3 | 1 | 3 | – | –
Cc1ccccc1N1CCN(C(=O)N2C[C@@H](C(=O)N3CCCC3)Cc3cc(Cl)ccc32)CC1 | 9.22 | 8.62 | 72 | 170 | 235 | – | Papp A→B at 1 µM [10]: 10 ×10⁻⁶ cm/s; efflux ratio at 1 µM (P-glycoprotein [11]): 1.3
O=S(=O)(c1ccccn1)N1CCC(c2nnc3n2-c2ccc(Cl)cc2CC3)CC1 | – | – | – | – | – | < 50 | inhibition (Vasopressin V1a receptor [8]; 1321N1): 19%
Cc1cc([C@H]2CC[C@H](c3nnc4n3-c3ccc(Cl)cc3CC4)CC2)no1 | 7.89 | 7.00 | 0.3 | 13 | 13 | – | inhibition (Vasopressin V2 receptor): 9%; inhibition in vivo at 10 mg/kg (Mus musculus): 45%
Cc1cc([C@H]2CC[C@H](c3nnc4n3-c3ccc(Br)cc3CCC4)CC2)no1 | 9.22 | 8.77 | 3 | 76 | 36 | – | –
O=c1[nH]c2cc(Cl)ccc2n2c(C3CCN(c4ccccn4)CC3)nnc12 | – | – | – | – | – | 0 | inhibition (Vasopressin V1a receptor [8]; 1321N1): 3%
Cc1nnc2n1-c1ccc(Cl)cc1CC2 | – | – | – | – | – | < 50 | inhibition (Vasopressin V1a receptor [8]; 1321N1): 9%
Clc1ccc2c(c1)CCc1nnc(C3CCCCC3)n1-2 | – | – | – | – | – | < 50 | inhibition (Vasopressin V1a receptor [8]; 1321N1): 35%

SMILES | pKi (Vasopressin V1a receptor [1]) | pIC50 (Vasopressin V1a receptor [2]) | microsomal CLint at 1 µM (in vitro [5]) [µL/min/mg] | microsomal CLint at 1 µM (in vitro [6]) [µL/min/mg] | microsomal CLint at 1 µM (in vitro [7]) [µL/min/mg] | inhibition (Vasopressin V1a receptor [9]) [%] | also measured
Cc1cc([C@H]2CC[C@H](c3nnc4n3-c3ccc(Cl)cc3[C@@H]3C[C@H]43)CC2)no1 | 6.24 | – | – | – | – | < 50 | –
O=S(=O)(c1ccc(F)cc1)N1CCC(c2nnc3n2-c2ccc(Cl)cc2CC3)CC1 | – | – | – | – | – | < 50 | inhibition (Vasopressin V1a receptor [8]; 1321N1): 36%
CC1(C)Nc2cc(Cl)ccc2-n2c(C3CCN(c4ccccn4)CC3)nnc21 | 6.10 | – | – | – | – | 28 | –
Cc1cc([C@H]2CC[C@H](c3nnc4n3-c3ccccc3CCC4)CC2)no1 | 8.80 | 7.60 | 0.4 | 125 | 114 | – | –
CC(=O)N1c2cc(Cl)ccc2-n2c(C3CCN(c4ccccn4)CC3)nnc2C1(C)C | 5.62 | – | – | – | – | 43 | –
CC(C)(C)OC(=O)NC1Cc2cc(Cl)ccc2-n2c(C3CCN(c4ccccn4)CC3)nnc21 (stereo unspecified) | – | – | – | – | – | < 50 | inhibition (Vasopressin V1a receptor [8]; 1321N1): 25%
c1ccc(N2CCC(c3nnc4n3-c3ccccc3CCC4)CC2)nc1 | 7.82 | 6.93 | 12 | 130 | 163 | – | –
c1ccc(O[C@H]2CC[C@H](c3nnc4n3-c3ccccc3CCC4)CC2)nc1 | 8.64 | 7.70 | 8 | 231 | 188 | – | –
Brc1ccc2c(c1)CCCc1nnc([C@H]3CC[C@H](Oc4ccccn4)CC3)n1-2 | 9.22 | 8.89 | 9 | 110 | 90 | – | Papp A→B at 10 µM [3]: 29 ×10⁻⁶ cm/s; efflux ratio at 10 µM (P-glycoprotein [4]): 0.9
Clc1ccc2nc3[nH]nc(C4CCN(c5ccccn5)CC4)n3c2c1 | – | – | – | – | – | 8 | inhibition (Vasopressin V1a receptor [8]; 1321N1): 27%
Cc1cc([C@H]2CC[C@H](c3nnc4n3-c3ccc(Cl)cc3CCC4)CC2)no1 | 9.15 | 8.66 | 1 | 83 | 38 | – | –
Clc1ccc2c(c1)CCc1nnc(C3CCN(c4ccccn4)CC3)n1-2 | 7.15 | 5.85 | 0.3 | 32 | 36 | – | Papp A→B at 10 µM [3]: 51 ×10⁻⁶ cm/s; efflux ratio at 10 µM (P-glycoprotein [4]): 0.8
Clc1ccc2c(c1)nc1[nH]nc(C3CCN(c4ccccn4)CC3)n12 | 5.28 | – | – | – | – | 11 | –
COC(=O)C12CC1c1cc(Cl)ccc1-n1c2nnc1[C@H]1CC[C@H](Oc2ccccn2)CC1 (stereo partly specified) | 6.40 | – | – | – | – | < 50 | –
CCc1ccc2c(c1)CCCc1nnc(C3CCN(c4ccccn4)CC3)n1-2 | 7.82 | 6.60 | 31 | 163 | 170 | – | –
Clc1ccc2c(c1)C1CC1c1nnc([C@H]3CC[C@@H](Oc4ccccn4)CC3)n1-2 (stereo partly specified) | 6.74 | – | – | – | – | < 50 | –
CC(C)(C)OC(=O)N1CCC(c2nnc3n2-c2ccc(Cl)cc2CC3)CC1 | – | – | – | – | – | < 50 | inhibition (Vasopressin V1a receptor [8]; 1321N1): 37%
COc1nc2cc(Cl)ccc2n2c(C3CCN(c4ccccn4)CC3)nnc12 | 6.15 | – | 8 | 39 | 115 | 40 | Papp A→B at 1 µM [10]: 28 ×10⁻⁶ cm/s; efflux ratio at 1 µM (P-glycoprotein [11]): 0.8
